Measurements as given in publication PMC2861555 (International journal of radiation biology, 2009).
Where two headings read alike, the source gives them in different places. Marks after values point to notes of the source that are not given here.

Experiments:
[1] = primates, dose 63.3 µmol kg^−1 day^−1; ref Bergeron et al., 2006b; cited from earlier work
[2] = Multiple dose chelator administration in non-bile duct-cannulated; format: in vivo, rat; details: for % Administered Dose Excreted / Total U Excretion: urine + feces
Method in brief: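 Intact rats got uranyl acetate 1 mg U kg−1 s.c. (left flank), then test compound or DTPA 300 µmol kg−1 s.c. (right flank) immediately and at 24-h intervals (4 doses). Rats were caged singly with chow and water ad libitum. Urine and feces were collected every 24 h. Kidneys and other tissues were taken 24 h after the last dose. Uranium was measured by ICP-MS in triplicate; data are mean ± SEM.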

rats = details: rodent model; ref Bergeron et al., 2006b; cited from earlier work
[3] = format: in vivo, rat; details: for administered uranium excreted (bile + urine): 24 h collection
Method in brief: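 Bile duct-cannulated rats got uranium 1 mg U kg−1 s.c., then were housed singly in metabolic cages. A single s.c. 300 µmol kg−1 dose of test compound followed at 1, 2 or 4 h post-uranium. Bile and urine were collected for 24 h. Uranium was measured by ICP-MS, triplicate runs averaged. Data are mean ± SEM; one-tailed t-test assuming unequal variances, p<0.05.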

[4] = format: in vivo, rat; details: for Bile/Urine (%): bile share of U excretion / Bile/Urine (%): urine share of U excretion / % Administered Dose Excreted: 24 h; for Reduction (%) of renal uranium vs control / reduction of bone actinide content vs control: 24 h post-metal; for % Administered Dose Excreted: bile + urine; for Renal Conc.: kidneys removed 24 h post-metal; for Kidney U Conc. / Liver U Conc. / Lung U Conc. / Spleen U Conc. / Bone (femur) U Conc.: tissue 24 h post-metal; for Bone (femur) U Conc.: bone + bone marrow; for reduction of bone actinide content vs control: femur
[5] = 24 h after last of 4 daily s.c. doses of 300 µmol kg^−1
[6] = Day 1, 300 µmol kg^−1 s.c. daily x 4
[7] = Day 2, 300 µmol kg^−1 s.c. daily x 4
[8] = Day 3, 300 µmol kg^−1 s.c. daily x 4
[9] = Day 4, 300 µmol kg^−1 s.c. daily x 4
[10] = single 300 µmol kg^−1 s.c. dose given 1 h post-uranium
[11] = single 300 µmol kg^−1 s.c. dose given 2 h post-uranium
[12] = single 300 µmol kg^−1 s.c. dose given 4 h post-uranium

COCCOCCOCCOc1ccc(C2=N[C@@](C)(C(=O)O)CS2)c(O)c1 [compound 9, (S)-4,5-dihydro-2-[2-hydroxy-4-(3,6,9-trioxadecyloxy)phenyl]-4-methyl-4-thiazolecarboxylic acid]
iron excretion [1]: 450 µg Fe kg^−1 | Reduction (%) of renal uranium vs control [2, 5]: 62% | Renal Conc. [2, 5]: 12 ± 2 ^c µg g^−1 | Fecal U Excretion [2, 6]: 478 ± 181 µg/kg | Urine U Excretion ([2]; Day 1, 300 µmol kg^−1 s.c. daily x 4, first dose immediately post-U): 205 ± 27 µg/kg | % Administered Dose Excreted [2, 6]: 68.3% | Total U Excretion [2, 6]: 683 ± 161 ^d µg kg^−1 | Fecal U Excretion [2, 7]: 116 ± 46 µg/kg | Urine U Excretion [2, 7]: 39 ± 5 µg/kg | % Administered Dose Excreted [2, 7]: 15.5% | Total U Excretion [2, 7]: 155 ± 48 ^d µg kg^−1 | Fecal U Excretion [2, 8]: 33 ± 4 µg/kg | Urine U Excretion [2, 8]: 23 ± 4 µg/kg | % Administered Dose Excreted [2, 8]: 5.6% | Total U Excretion [2, 8]: 56 ± 7 µg/kg | Fecal U Excretion [2, 9]: 25 ± 2 µg/kg | Urine U Excretion [2, 9]: 11 ± 1 µg/kg | % Administered Dose Excreted [2, 9]: 3.6% | Total U Excretion [2, 9]: 36 ± 1 µg/kg | administered dose of uranium excreted at the end of four days (urine + feces) ([2]; cumulative over 4 days, 300 µmol kg^−1 s.c. daily x 4): 93% | nephrotoxicity (rats): virtually eliminated nephrotoxicity | reduction in renal uranium content vs control [3, 10]: 74% | administered uranium excreted (bile + urine) [3, 10]: 34.6% | reduction in renal uranium content vs control [3, 11]: 68% | administered uranium excreted (bile + urine) [3, 11]: 28.5% | reduction in renal uranium content vs control [3, 12]: 35% | administered uranium excreted (bile + urine) [3, 12]: 28.6% | Bile/Urine (%): bile share of U excretion ([4]; single dose 150 µmol kg^−1 SC): 69% | Bile/Urine (%): urine share of U excretion ([4]; single dose 150 µmol kg^−1 SC): 31% | Reduction (%) of renal uranium vs control ([4]; single dose 150 µmol kg^−1 SC): 55% | % Administered Dose Excreted ([4]; single dose 150 µmol kg^−1 SC): 48.2% | Renal Conc. ([4]; single dose 150 µmol kg^−1 SC): 37 ± 16 ^b µg g^−1 | Kidney U Conc. ([4]; single dose 150 µmol kg^−1 SC): 37 ± 16 ^b µg g^−1 | Liver U Conc. ([4]; single dose 150 µmol kg^−1 SC): 1.6 ± 0.9 ^c µg g^−1 | Lung U Conc. ([4]; single dose 150 µmol kg^−1 SC): 0.16 ± 0.13 µg/g | Spleen U Conc. ([4]; single dose 150 µmol kg^−1 SC): 0.20 ± 0.05 µg/g | Bone (femur) U Conc. ([4]; single dose 150 µmol kg^−1 SC): 2.1 ± 0.5 ^b µg g^−1 | reduction of bone actinide content vs control ([4]; single dose 150 µmol kg^−1 s.c.): 42% | Bile/Urine (%): urine share of U excretion ([4]; single dose 300 µmol kg^−1 PO): 29% | Bile/Urine (%): bile share of U excretion ([4]; single dose 300 µmol kg^−1 PO, listed as C00009): 71% | Reduction (%) of renal uranium vs control ([4]; single dose 300 µmol kg^−1 PO): 57% | % Administered Dose Excreted ([4]; single dose 300 µmol kg^−1 PO): 43.5% | Renal Conc. ([4]; single dose 300 µmol kg^−1 PO): 36 ± 8 ^b µg g^−1 | Kidney U Conc. ([4]; single dose 300 µmol kg^−1 PO): 36 ± 8 ^b µg g^−1 | Liver U Conc. ([4]; single dose 300 µmol kg^−1 PO): 0.6 ± 0.2 ^c µg g^−1 | Lung U Conc. ([4]; single dose 300 µmol kg^−1 PO): 0.10 ± 0.02 ^b µg g^−1 | Spleen U Conc. ([4]; single dose 300 µmol kg^−1 PO): 0.13 ± 0.02 ^b µg g^−1 | Bone (femur) U Conc. ([4]; single dose 300 µmol kg^−1 PO): 2.7 ± 1.2 µg/g | Bile/Urine (%): bile share of U excretion ([4]; single dose 300 µmol kg^−1 SC): 84% | Bile/Urine (%): urine share of U excretion ([4]; single dose 300 µmol kg^−1 SC): 16% | Reduction (%) of renal uranium vs control ([4]; single dose 300 µmol kg^−1 SC): 66% | % Administered Dose Excreted ([4]; single dose 300 µmol kg^−1 SC): ~52% | % Administered Dose Excreted ([4]; single dose 300 µmol kg^−1 SC, listed as C00009): 51.5% | Renal Conc. ([4]; single dose 300 µmol kg^−1 SC): 29 ± 6 ^b µg g^−1 | Kidney U Conc. ([4]; single dose 300 µmol kg^−1 SC): 29 ± 6 ^b µg g^−1 | Liver U Conc. ([4]; single dose 300 µmol kg^−1 SC): 0.9 ± 0.2 ^c µg g^−1 | Lung U Conc. ([4]; single dose 300 µmol kg^−1 SC): 0.13 ± 0.02 µg/g | Spleen U Conc. ([4]; single dose 300 µmol kg^−1 SC): 0.18 ± 0.04 µg/g | Bone (femur) U Conc. ([4]; single dose 300 µmol kg^−1 SC): 1.9 ± 0.5 ^b µg g^−1 | reduction of bone actinide content vs control ([4]; single dose 300 µmol kg^−1 s.c.): 48%
